In PubChem BioAssay:
Calls of active or inactive are those of the source.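 Rule for the calls, unless noted: active = NADPH fluorescence slope more negative than the mean of all samples by about 3 SD, 99.7% confidence; inactive = the rest.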

Tests used:
[1] = inhibitors of TNFa-induced NFkB p65 translocation, primary screen, imaging, HUVEC, MLSMR starter and 10KST1 sets (AID 438;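 active = inhibition above 20% together with a positive visual image hit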;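 note: compound added about 3h40 before a 20 min TNFalpha stimulation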;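 for inhibition: signal is the nuclear over cytoplasmic p65 intensity ratio per well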); details: HUVEC TNFa-induced p65 nuclear translocation; cell count: measured here: nuclei count (cytotoxicity indicator), at 2.08 µM; inhibition: at 2 µM, stronger effect = higher value, 0% TNFa-plus-vehicle, 100% no-TNFa wells
[2] = reduction of polyQ htt aggregates in cells – imaging, exon1htt(103Q)mCFP cells, high-content imaging, primary screen (AID 483;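 active = visual image review flags a hit and inhibition of aggregation exceeds 20%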;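 note: compound exposure lasted 3 days before fixation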;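 for nuclei count: percent of the per-plate median nuclei count of sample wells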); details: exon1htt(103Q)mCFP cell line, aggregate imaging, at 2 µM; inhibition of aggregation: stronger effect = higher value; nuclei count: measured here: cell count, toxicity
[3] = endothelial E-selectin expression blockers – imaging, HUVEC, immunofluorescence, MLSMR starter and 10KST1 sets, primary screen (AID 487;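 active = visually confirmed hit in the image check and inhibition above 20%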;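 for inhibition: signal is fraction of cell area covered by stained E-selectin grains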;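 for nuclei count: 100% = median nuclei count of all wells on the same plate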); details: HUVEC TNFalpha-induced E-selectin immunofluorescence imaging, at 2 µM; inhibition: stronger effect = higher value; nuclei count: measured here: cell number, toxicity
[4] = biological target: Voltage-gated potassium channel subunit beta-2 (Rattus norvegicus) (UniProt P62483); experiment: inhibitors of rat Kvbeta2 reductase activity – biochemical, NADPH fluorescence, primary screen (AID 622;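 active = fluorescence slope higher than the sample average by over 3 SD, cut at about -0.22 in these data, passing the limit was not always enough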;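 note: slope of raw intensity against log time taken from 70 to 1610 s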); details: recombinant KvBeta, 4-cyanobenzaldehyde reduction, at 10 µM, stronger effect = higher value
Chain of Voltage-gated potassium channel subunit beta-2 (Rattus norvegicus) (P62483 whole entry, looked up): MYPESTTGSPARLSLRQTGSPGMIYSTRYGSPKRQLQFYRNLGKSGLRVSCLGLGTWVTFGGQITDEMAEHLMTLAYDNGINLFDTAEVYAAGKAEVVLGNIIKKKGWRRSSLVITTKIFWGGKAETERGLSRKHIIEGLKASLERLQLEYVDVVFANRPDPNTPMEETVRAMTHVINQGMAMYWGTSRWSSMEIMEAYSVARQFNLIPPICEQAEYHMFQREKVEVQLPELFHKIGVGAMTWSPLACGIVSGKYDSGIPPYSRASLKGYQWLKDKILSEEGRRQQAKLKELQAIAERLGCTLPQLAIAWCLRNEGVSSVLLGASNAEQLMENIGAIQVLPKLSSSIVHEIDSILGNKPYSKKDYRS

[5] = biological target: Voltage-gated potassium channel subunit beta-2 (Rattus norvegicus) (UniProt P62483); experiment: enhancers of rat Kvbeta2 NADPH turnover – biochemical, NADPH fluorescence, primary screen (AID 623); details: Recombinant KvBeta, NADPH fluorescence decrease slope, 10 min; at 10 µM; stronger effect = lower value;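 note: fluorescence intensity change per second fitted from 20 to 320 s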
[6] = biological target: Muscarinic acetylcholine receptor M4 (Homo sapiens) (UniProt P08173); experiment: M4-linked GIRK flux change, two-sided – cell-based, HEK293 M4/GIRK, thallium flux, BTC-AM, M4 allosteric agonist project, primary screen (AID 625;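 active = fluorescence slope after compound addition differing from the mean of all tested samples at 99.7% confidence, mostly higher but some lower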;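 note: thallium influx through GIRK channels coupled to M4 in HEK293 cells with BTC-AM dye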); details: at 10 µM, actives lie on both sides
Chain of Muscarinic acetylcholine receptor M4 (Homo sapiens) (P08173 whole entry, looked up): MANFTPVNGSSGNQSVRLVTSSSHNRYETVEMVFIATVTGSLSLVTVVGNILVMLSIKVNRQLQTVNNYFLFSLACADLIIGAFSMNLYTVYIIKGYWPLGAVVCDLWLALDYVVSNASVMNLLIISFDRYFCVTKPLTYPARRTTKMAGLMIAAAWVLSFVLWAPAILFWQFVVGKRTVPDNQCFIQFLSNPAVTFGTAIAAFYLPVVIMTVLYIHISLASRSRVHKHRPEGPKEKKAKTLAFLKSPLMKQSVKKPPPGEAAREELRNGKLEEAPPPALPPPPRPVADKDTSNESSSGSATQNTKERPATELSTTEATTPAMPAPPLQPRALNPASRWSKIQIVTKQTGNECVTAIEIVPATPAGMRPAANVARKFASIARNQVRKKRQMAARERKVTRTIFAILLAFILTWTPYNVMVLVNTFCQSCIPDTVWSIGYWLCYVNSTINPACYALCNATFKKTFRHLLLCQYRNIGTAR
Outline: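 Material: HEK293 cells with M4 receptor and GIRK channels; Times: cells overnight at 37 °C, BTC-AM loading 1 h, reads 2 min total; Technique: kinetic BTC-AM fluorescence sampled at 1 Hz, 10 s pre-addition baseline; Read-out basis: slope over 15–24 s of trace normalized to starting intensity; Controls: carbachol positive, DMSO negative.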

[7] = blockers of RIG-like receptor reporter activation – cell-based, Sendai virus stimulus, luciferase, 10K MLSCN set, TLR/RLR signaling modifier project, primary screen (AID 602276;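 active = inhibition at or above 50% at 10 µM; inactive = inhibition below 50%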;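 note: firefly luciferase from ISG56 promoter only with Renilla not read in this screen; 0% = Sendai virus plus DMSO and 100% = medium plus DMSO without virus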); details: HEK293 RL24 IRF3 luciferase reporter, at 10 µM, stronger effect = higher value
[8] = TLR3 IRF3 reporter activation blockers – cell-based, poly I:C stimulus, luciferase, 10K MLSCN set, primary screen (AID 602277;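 active = inhibition of the reporter signal at or above 50%; inactive = inhibition below 50%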); details: HEK293-TLR3 RL24 IRF3 luciferase reporter, at 10 µM, stronger effect = higher value

| Structure (SMILES) | cell count [1] | inhibition [1] | inhibition of aggregation [2] | nuclei count [2] | inhibition [3] | nuclei count [3] | fluorescence slope [4] | NADPH fluorescence slope [5] | fluorescence slope [6] | inhibition [7] | inhibition [8] |
| --- | --- | --- | --- | --- | --- | --- | --- | --- | --- | --- | --- |
| CC(C)NC(=O)CSc1nnc(-c2ccc(C(C)(C)C)cc2)n1C | 563 | -16% (inactive) | -4.3% (inactive) | 96.8% | 8% (inactive) | 117% | -0.465 (inactive) | 5.2e-06 (inactive) | 0.00698 (inactive) | 4.36% (inactive) | 1.25% (inactive) |
| O=C(O)c1cc2c([nH]c1=O)CCCC2 | 661 | -18.4% (inactive) | 24.5% (inactive) | 96.3% | -0.2% (inactive) | 100% | -0.585 (inactive) | 2.3e-05 (inactive) | 0.00466 (inactive) | 13.7% (inactive) | 24.4% (inactive) |
| CCS(=O)(=O)N1CCC(C(=O)NC2CCCCC2)CC1 | 572 | 4.5% (inactive) | 7.8% (inactive) | 110% | 15.2% (inactive) | 118% | -0.483 (inactive) | -0.000241 (inactive) | 0.00287 (inactive) | 10% (inactive) | 16% (inactive) |
| Cc1ccc(S(=O)(=O)N2CCN(C(=O)CN3C(=O)NC4(CCOc5ccccc54)C3=O)CC2)cc1 (configuration not stated) | 697 | -3.3% (inactive) | 8.6% (inactive) | 106% | -38.5% (inactive) | 112% | -0.44 (inactive) | -0.000543 (inactive) | 0.00414 (inactive) | -12.9% (inactive) | -7.58% (inactive) |
| CCn1nnnc1NCc1cccn1C | 401 | 11% (inactive) | -12% (inactive) | 110% | -41.2% (inactive) | 100% | -0.414 (inactive) | 0.000106 (inactive) | 0.00612 (inactive) | 16.1% (inactive) | 22% (inactive) |
| Cc1c(/C(O)=C2/C(=O)C(=O)N(CCN3CCOCC3)C2c2cccs2)cnn1-c1ccccc1 (configuration not stated) | 566 | 13.4% (inactive) | -5% (inactive) | 103% | 21.8% (inactive) | 97.7% | -0.502 (inactive) | -0.000209 (inactive) | 0.00361 (inactive) | 2.43% (inactive) | 21.8% (inactive) |
| O=C(Nc1nccs1)c1ccc(Cl)c(S(=O)(=O)N2CCCCC2)c1 | 355 | 1.3% (inactive) | 30.8% (active) | 109% | -4.7% (inactive) | 117% | -0.311 (inactive) | -3.8e-05 (inactive) | 0.00573 (inactive) | 8.7% (inactive) | 7.95% (inactive) |
| Cc1nc(SCC(=O)c2c[nH]c3ccccc23)n[nH]1 | 339 | -6.5% (inactive) | -7.8% (inactive) | 103% | -81.8% (inactive) | 76.3% | -0.472 (inactive) | -6.1e-05 (inactive) | 0.00544 (inactive) | 17.1% (inactive) | 14.3% (inactive) |
| O=C(COC(=O)c1ccc(NS(=O)(=O)c2ccc3c(c2)OCCO3)cc1)NCC1CCCO1 (configuration not stated) | 424 | -18.3% (inactive) | 11.2% (inactive) | 69.5% | 1.1% (inactive) | 100% | -0.555 (inactive) | -3.4e-05 (inactive) | 0.00638 (inactive) | 4.88% (inactive) | 19.1% (inactive) |
| Cc1ccc(S(=O)(=O)N2CCOCC2)cc1C(=O)Nc1ccc(-c2cn3ccsc3n2)cc1 | 614 | -6.3% (inactive) | -3% (inactive) | 113% | -29.6% (inactive) | 122% | -0.462 (inactive) | -8.9e-06 (inactive) | 0.00613 (inactive) | -3.48% (inactive) | -16.4% (inactive) |
| C=CCSc1nnc(-c2ccccc2NC(C)=O)c(=O)[nH]1 | 765 | -33.6% (inactive) | 8% (inactive) | 102% | -60.3% (inactive) | 107% | -0.468 (inactive) | -0.000277 (inactive) | 0.00542 (inactive) | -0.29% (inactive) | 9.66% (inactive) |
| CCn1c(=O)cc(SCC(=O)Nc2cccnc2)c2ccccc21 | 369 | -8.6% (inactive) | 4.3% (inactive) | 101% | -15.9% (inactive) | 116% | -0.463 (inactive) | 2.2e-05 (inactive) | 0.00646 (inactive) | 2.11% (inactive) | -5.54% (inactive) |
| CCNc1oc(COc2cccc(C)c2)nc1C#N | 791 | -2.1% (inactive) | 15.8% (inactive) | 114% | -14.2% (inactive) | 111% | -0.57 (inactive) | -5e-05 (inactive) | 0.00641 (inactive) | -43.9% (inactive) | -83.4% (inactive) |
| CN(C(=O)c1ccno1)c1nnc(-c2cnccn2)s1 | 596 | -10.8% (inactive) | 10.8% (inactive) | 97.4% | -39.5% (inactive) | 107% | -0.309 (inactive) | -5.2e-05 (inactive) | 0.00542 (inactive) | 5.76% (inactive) | 10.1% (inactive) |
| O=C(c1ccccc1)N1CCCCC(Sc2nnnn2-c2ccccc2)C1=O (configuration not stated) | 385 | -15.4% (inactive) | 28.5% (inactive) | 76.4% | -112% (inactive) | 134% | -0.546 (inactive) | -2.4e-05 (inactive) | 0.00399 (inactive) | 4.27% (inactive) | 4.71% (inactive) |
| O=C(Nc1ccccc1)c1ccc(NCC2CCCO2)c(S(=O)(=O)N2CCOCC2)c1 (configuration not stated) | 637 | -1.5% (inactive) | 0.8% (inactive) | 108% | -99.7% (inactive) | 98.8% | -0.453 (inactive) | 1.2e-05 (inactive) | 0.00503 (inactive) | 5.98% (inactive) | 15.7% (inactive) |
| CS(=O)(=O)Nc1ccc(S(=O)(=O)Nc2nccs2)cc1 | 418 | 5.4% (inactive) | -6.9% (inactive) | 112% | -42.5% (inactive) | 87.9% | -0.399 (inactive) | 7.8e-05 (inactive) | 0.00758 (inactive) | 9.08% (inactive) | 14.5% (inactive) |
| CCOC(=O)c1ccc(NC(=O)NC(C)C2CCCO2)cc1 (configuration not stated) | 352 | -12.3% (inactive) | -23.9% (inactive) | 101% | -94.9% (inactive) | 86.6% | -0.462 (inactive) | 2e-05 (inactive) | 0.00652 (inactive) | -13% (inactive) | 98.6% (active) |
| COc1ccc(-c2noc(CCC(=O)NCCCN3CCC(Cc4ccccc4)CC3)n2)cc1 | 335 | 7.8% (inactive) | 2% (inactive) | 94% | -46.3% (inactive) | 108% | -0.547 (inactive) | -2.4e-05 (inactive) | 0.00434 (inactive) | 3.44% (inactive) | -1.77% (inactive) |
| CC1CCN(S(=O)(=O)c2ccc(S(=O)(=O)NCC(=O)C(C)(C)C)cc2)CC1 | 528 | -14.7% (inactive) | -10.2% (inactive) | 113% | -189% (inactive) | 166% | -0.571 (inactive) | -7.1e-05 (inactive) | 0.00717 (inactive) | 0.588% (inactive) | 9.79% (inactive) |
| Cc1nc(-c2cnn(-c3ccccc3)c2)c2cc(C)oc2n1 | 312 | -2.8% (inactive) | 10.4% (inactive) | 85.8% | -48.6% (inactive) | 159% | -0.572 (inactive) | 9.5e-07 (inactive) | 0.0027 (inactive) | 10.4% (inactive) | -22.9% (inactive) |
| CCCn1c(=N)n(CC(=O)c2cccs2)c2ccccc21 | 427 | 3.8% (inactive) | -0.8% (inactive) | 87.6% | -47% (inactive) | 114% | -0.552 (inactive) | -2.9e-05 (inactive) | 0.00423 (inactive) | 2.39% (inactive) | 3.66% (inactive) |
| CCC(C)NC(=O)CSC1=Nc2ccccc2C2=NC(CC(=O)NCc3ccccc3)C(=O)N12 (configuration not stated) | 651 | -7.5% (inactive) | -9% (inactive) | 55.7% | -58.9% (inactive) | 89.6% | -0.461 (inactive) | -1.4e-05 (inactive) | 0.00538 (inactive) | 10.6% (inactive) | 26.5% (inactive) |
| COCCNC(=O)c1ccc2c(c1)nc(C)n2-c1cccc(F)c1 | 292 | 19.4% (inactive) | -2% (inactive) | 99.8% | -16.6% (inactive) | 98.7% | -0.572 (inactive) | -3.3e-05 (inactive) | 0.00562 (inactive) | 15.5% (inactive) | 17.5% (inactive) |
| COc1ccc(C(=O)N(Cc2ccco2)C(C(=O)NC2CCCC2)c2ccc(O)cc2)cc1OC (configuration not stated) | 653 | -2.4% (inactive) | -3.3% (inactive) | 104% | 14.6% (inactive) | 103% | -0.54 (inactive) | -4.9e-05 (inactive) | 0.00452 (inactive) | 10.7% (inactive) | 12.6% (inactive) |
| Cc1cc(C)cc(N2CCCn3c2nc2c3c(=O)n(CCN3CCOCC3)c(=O)n2C)c1 | 390 | 3.3% (inactive) | 0.7% (inactive) | 108% | 27.6% (inactive) | 103% | -0.388 (inactive) | 6.6e-05 (inactive) | 0.00574 (inactive) | 18.5% (inactive) | 34.4% (inactive) |
| Nc1c(Sc2ccccc2)c(=O)[nH]c(=O)n1Cc1ccccc1 | 254 | 7.4% (inactive) | -8.5% (inactive) | 92.6% | -3.2% (inactive) | 78.6% | -0.249 (inactive) | -4.4e-06 (inactive) | 0.00651 (inactive) | -0.235% (inactive) | -2.56% (inactive) |
